# Bioassay records as filed in PubChem BioAssay.
# Rows were chosen to be rich in hits. Some 2% of all compounds tested hit in one or more screens of this group.
# M5 PAM: positive allosteric modulators of human muscarinic M5 receptor. 360,000 tested, 0.3% active. P08912. activation, % at 3 µM. CHO-K1 hM5, Fluo-8 calcium, ACh EC20 PAM; 0% = ACh EC20, 100% = ACh EC100. AID 624038;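 active = activation above the run cutoff, the mean activation of all test compounds plus 3 SD, cut at about 18% in these data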
#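 System: CHO-K1 cell line with stable human muscarinic M5 receptor expression | Also added: EC20 acetylcholine as agonist stimulus | Compound: One concentration, 3 µM final (nominal) | Timing: Fluo-8 loading 80 min at 37 °C plus 30 min room temperature | Measured by: Fluo-8 calcium dye fluorescence, kinetic read | Read-out basis: % activation, ACh-normalized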
# CHRM5 agonist: agonists of human muscarinic M5 receptor (CHRM5); P08912; CHO-K1 hM5 cells, Fluo-8 calcium fluorescence; 0% DMSO wells, 100% maximal acetylcholine response; activation, % at 3 µM; 360,000 tested, 0.19% active; AID 624037;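 active = activation above the run's mean over test compounds plus 3 SD, cut at about 23% in these data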;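 note: signal is peak over basal fluorescence ratio across the kinetic read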
# CHRM5 antagonist: CHRM5 antagonism in calcium assay; P08912; CHO-hM5 cells, Fluo-8 calcium fluorescence, ACh EC80; 360,000 tested, 0.59% active; inhibition, % at 3 µM; AID 624040;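 active = inhibition above a per-plate cutoff, the mean of that plate's test compounds plus 3 SD, cut at about 27% in these data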
# CHRM1 PAM: positive allosteric modulators of human M1 muscarinic receptor. AID 588819. CHO-K1 hM1, Fluo-8 calcium fluorescence, ACh EC20; 0% = ACh EC20, 100% = maximal ACh. activation, % at 3 µM. 360,000 tested, 0.088% active. P11229; in the data active = activation above about 19%, passing the limit was not always enough
# Target sequence (P11229 whole entry, looked up): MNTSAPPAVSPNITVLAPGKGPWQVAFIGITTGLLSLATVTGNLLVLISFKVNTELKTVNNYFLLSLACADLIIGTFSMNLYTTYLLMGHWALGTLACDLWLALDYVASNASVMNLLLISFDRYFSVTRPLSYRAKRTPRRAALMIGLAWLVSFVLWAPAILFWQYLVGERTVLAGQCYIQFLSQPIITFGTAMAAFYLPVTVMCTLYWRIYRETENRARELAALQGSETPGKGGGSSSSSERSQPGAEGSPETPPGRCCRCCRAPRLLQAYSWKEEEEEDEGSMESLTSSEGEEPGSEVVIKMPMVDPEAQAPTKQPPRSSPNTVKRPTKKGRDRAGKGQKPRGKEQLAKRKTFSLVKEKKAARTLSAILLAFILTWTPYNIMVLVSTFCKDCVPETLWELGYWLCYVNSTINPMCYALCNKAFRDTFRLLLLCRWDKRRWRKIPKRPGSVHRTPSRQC
# CHRM1 antagonist: antagonists of human M1 muscarinic receptor. CHO-K1 hM1, Fluo-8 calcium fluorescence, ACh EC80 antagonist. inhibition, % at 3 µM. 360,000 tested, 1.3% active. AID 588852;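 active = percent inhibition above its own plate's cutoff, namely the mean of that plate's compound wells plus 3 SD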;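 note: peak over basal fluorescence ratio during 140 s after agonist addition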
# M1 ag: human M1 muscarinic receptor agonism; AID 588814; 360,000 tested, 0.33% active; activation, % at 3 µM; CHO-K1 hM1, Fluo-8 calcium fluorescence, agonist mode; 0% DMSO, 100% acetylcholine EC100; P11229;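 active = activation above the run's mean compound activation plus 3 SD, cut at about 16% in these data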;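 note: peak over basal fluorescence ratio within a 140 s kinetic read after compound addition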
# Numbers stand for hits; . = inactive; / = no result shown; ! = not active in a repeat.
SMILES,M5 PAM,CHRM5 agonist,CHRM5 antagonist,CHRM1 PAM,CHRM1 antagonist,M1 ag
CC(=O)Nc1c(O)nc(SCC(=O)N2CCCCC2)[nH]c1=O,.,.,.,26,.,.
CCC1(CC)SC(N)=NC1=O,.,.,.,.,.,.
Cc1occc1-c1nnc(SC(C)C(=O)Nc2ccccc2F)o1 (stereo not given),.,.,.,.,.,.
Cc1cc(OCC(=O)OCC(=O)NC2CCS(=O)(=O)C2)ccc1Cl (stereo not given),.,.,.,.,.,.
CN(C)[C@@H]1CCC[C@H]1OC(=O)C(c1ccccc1)c1ccccc1,.,.,53,.,92,.
Cc1cccc(NC(=O)COC(=O)c2nn(-c3ccccc3C(F)(F)F)cc2O)c1C,.,.,.,.,.,.
CC1(C2CCC3C4CCC5CC6(CCC5(C)C4C(=O)CC32C)OCCO6)OCCO1 (stereo not given),.,.,.,24.9,.,.
CC1CCCN(CCSc2ccc(Cl)cc2)C1 (stereo not given),.,.,.,.,37,.
CCOC(=O)C1CCCN(C(=S)Nc2cc(C)cc(C)c2)C1 (stereo not given),.,28,.,.,68,63
COc1ccc(-c2csc(NC(C)=O)n2)cc1OC,.,.,.,.,.,.
CN(C)/C=N/c1sc2c(c1C#N)CC(C)(C)NC2(C)C,.,.,.,23,.,.
CCN(CC)CC(=O)N1c2ccccc2Sc2ccc(Cl)cc21,.,.,97,.,99,.
CN(CC1CCCN(CCc2ccc(Cl)cc2)C1)C(=O)c1ccco1 (stereo not given),.,.,.,.,35,.
CN(CCCCOc1ccc(F)cc1)Cc1ccccc1,.,.,.,.,.,.
Cc1cc(C)c[n+](CC(=O)c2cc3ccccc3oc2=O)c1,.,.,.,.,93,.
CC(CN1CCOCC1)OC(=O)C(C)(c1ccccc1)c1ccccc1 (stereo not given),.,.,.,.,.,.
COc1ccc(CCNc2nc(-c3cccnc3)nc3ccccc23)cc1OC,.,.,39,.,25,.
O=C(CCN1CCN(Cc2ccccc2)CC1)Nc1ccc(OCc2ccccc2)cc1,.,.,.,.,24,.
O=S(=O)(Nc1nc2ccccc2[nH]1)c1ccc2ccccc2c1,.,.,39,.,65,.
CCOC(=O)C1=CCN(S(=O)(=O)c2ccc(Cl)cc2)C1c1cccc(C)c1 (stereo not given),.,.,.,.,.,.
CCCS(=O)(=O)NC(=O)C1(C)CCN(C(=O)c2ccc3c(c2)OCO3)C1 (stereo not given),.,.,.,.,.,.
O=C(Nc1ccccc1)Nc1nc(-c2ccc(Cl)cc2)cs1,.,.,.,.,.,.
Cc1ccc(-c2csc(N(CCCN3CCOCC3)C(=O)c3ccco3)n2)cc1,.,.,.,.,.,.
CN1C(=O)c2ccccc2Sc2ccc(NC(=O)NC3CC3)cc21,38,.,.,.,.,.
O=C(c1ccccc1)c1ccc(OCCOCCN2CCN(Cc3ccccc3)CC2)cc1,.,.,.,.,87,.
SMILES,M5 PAM,CHRM5 agonist,CHRM5 antagonist,CHRM1 PAM,CHRM1 antagonist,M1 ag
CC(=O)N1CCc2cc(S(=O)(=O)NC(C(=O)N3CCN(c4ccccc4F)CC3)C(C)C)ccc21 (stereo not given),.,.,.,.,.,.
CS(=O)(=O)N(CC(=O)NCCC1=CCCCC1)C1CCCCC1,.,.,.,.,.,.
CCC(=O)NCCc1nc2cc(NC(=O)Nc3ccccc3)ccc2n1C,.,.,.,.,.,.
Cc1ccc(-c2nnc(N3CCCCC3)c3ccccc23)cc1S(=O)(=O)N(C)C,.,.,.,.,.,.
CC(=O)NCCC(=O)N(C)CC1CCN(CCc2cccc(C(F)(F)F)c2)CC1,.,.,.,.,.,.
COc1ccccc1N1CCN(C(=O)c2cn(Cc3ccccc3)nc2-c2cccnc2)CC1,.,29,.,.,.,.
C=CCN1C(=O)c2ccc(C(=O)NCCc3ccc(OC)c(OC)c3)cc2C1=O,.,.,.,.,.,.
O=C(CNCC1(N2CCOCC2)CCCCC1)Nc1ccc(Cl)cc1,18.3,.,.,.,.,.
O=C(NCc1cccc(F)c1)c1cccc2c1C(=O)c1ccc(N3CCCC3)cc1S2(=O)=O,.,35.2,.,.,33.0,26.6
O=c1onc(-c2ccccc2)n1Cc1ccc([N+](=O)[O-])cc1,.,.,.,.,.,.
COc1ccc(C(C(=O)OCCN(C)C)c2ccccc2)cc1 (stereo not given),.,.,.,.,78,.
O=C(c1ccccc1)C1N=NCC1c1ccc(Cl)cc1 (stereo not given),.,27,33,.,.,.
CCCCCCCCCC[n+]1cccc2c3ccccc3ccc21,.,.,46,.,82,.
CCN(CC)Cc1cc(Oc2ccc(O)c(CN(CC)CC)c2)ccc1O,.,.,.,.,35,.
COc1cccc(C(O)c2nc(-c3cc(F)cc(F)c3)cs2)c1 (stereo not given),.,.,.,.,.,.
COc1cc(NC(=O)COc2cc(O)c3c(c2)OC(C)(C)CC3=O)cc(OC)c1OC,.,.,42.7,.,51.5,.
COc1cc(C(C)=O)ccc1OCCCN1CCC(Cc2ccccc2)CC1,.,.,.,.,44,.
O=C(Nc1ccccc1N1CCOCC1)c1ccccc1NS(=O)(=O)c1ccc(F)c(F)c1,35.5,.,.,.,.,.
CCOC(=O)c1c(NC(=O)CN2CCN(S(=O)(=O)c3cc(Cl)ccc3Cl)CC2)sc(C(=O)N(C)C)c1C,.,.,.,.,.,.
CC1CN(C)C(C)CC1OC(=O)C(c1ccccc1)c1ccccc1 (stereo not given),.,.,68,.,97,.
OCC[C@H]1C[C@@H](O)[C@H](O)[C@]2(CCc3ccccc3CO2)O1,.,.,.,.,.,18
O=C(NCc1ccccc1)OC1CC2CC1[C@H]1CCCCN1C2=O (stereo not given in full),.,.,.,/,/,/
CC1(C(=O)NS(=O)(=O)c2ccccc2Cl)CCN1C(=O)c1ccco1 (stereo not given),.,.,.,.,.,.
O=C(Nc1nccs1)c1ncc(Cl)c(Cl)c1Cl,.,.,30,.,.,.
